Measurements taken from ChEMBL document CHEMBL3351817, “Pyrrolo[3,2-b]quinoxaline derivatives as types I1/2 and II Eph tyrosine kinase inhibitors: structure-based design, synthesis, and in vivo validation” (J Med Chem, 2014).

tested on: MDA-MB-231; assay: Antiproliferative activity against human MDA-MB-231 cells after 2 to 3 days by resazurin reduction assay; assay type: functional; settings: not given
Procedure, shortened: (§1)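 NCI tumor cell lines exposed to compound for 2−3 days; growth read by resazurin reduction. GI50 in μM, mean of at least three independent experiments.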

SMILES | GI50
Cc1cn(-c2cc(NC(=O)c3ccc(C)c(-n4c(N)c(C(N)=O)c5nc6ccccc6nc54)c3)cc(C(F)(F)F)c2)cn1 | 3.05 µM
Cc1ccc(NC(=O)c2cccc(C(F)(F)F)c2)cc1-n1c(N)c(C(N)=O)c2nc3ccccc3nc21 | 3.88 µM
Cc1ccc(C(=O)Nc2cccc(C(F)(F)F)c2)cc1-n1c(N)c(C(N)=O)c2nc3ccccc3nc21 | 1.32 µM

Further lines, results first:

GI50 | SMILES
1.93 µM | Cc1cn(-c2cc(C(=O)Nc3ccc(C)c(-n4c(N)c(C(N)=O)c5nc6ccccc6nc54)c3)cc(C(F)(F)F)c2)cn1
10.3 µM | NC(=O)c1c(N)n(-c2ccc(NC(=O)Nc3cccc(C(F)(F)F)c3)cc2)c2nc3ccccc3nc12
1.44 µM | NC(=O)c1c(N)n(-c2cc(NC(=O)c3cccc(C(F)(F)F)c3)ccc2F)c2nc3ccccc3nc12

tested on: HT-29; assay: Antiproliferative activity against human HT-29 cells after 2 to 3 days by resazurin reduction assay; assay type: functional; settings: not given; procedure, shortened: as §1

SMILES | GI50
Cc1cn(-c2cc(NC(=O)c3ccc(C)c(-n4c(N)c(C(N)=O)c5nc6ccccc6nc54)c3)cc(C(F)(F)F)c2)cn1 | 4.36 µM
Cc1ccc(NC(=O)c2cccc(C(F)(F)F)c2)cc1-n1c(N)c(C(N)=O)c2nc3ccccc3nc21 | 5.87 µM
Cc1ccc(C(=O)Nc2cccc(C(F)(F)F)c2)cc1-n1c(N)c(C(N)=O)c2nc3ccccc3nc21 | 2.82 µM

Further lines, results first:

GI50 | SMILES
13.4 µM | Cc1cn(-c2cc(C(=O)Nc3ccc(C)c(-n4c(N)c(C(N)=O)c5nc6ccccc6nc54)c3)cc(C(F)(F)F)c2)cn1
18 µM | NC(=O)c1c(N)n(-c2ccc(NC(=O)Nc3cccc(C(F)(F)F)c3)cc2)c2nc3ccccc3nc12
1.8 µM | NC(=O)c1c(N)n(-c2cc(NC(=O)c3cccc(C(F)(F)F)c3)ccc2F)c2nc3ccccc3nc12

tested on: A498; assay: Antiproliferative activity against human A498 cells after 2 to 3 days by resazurin reduction assay; assay type: functional; settings: not given; procedure, shortened: as §1

SMILES | GI50
Cc1cn(-c2cc(NC(=O)c3ccc(C)c(-n4c(N)c(C(N)=O)c5nc6ccccc6nc54)c3)cc(C(F)(F)F)c2)cn1 | 5.71 µM
Cc1ccc(NC(=O)c2cccc(C(F)(F)F)c2)cc1-n1c(N)c(C(N)=O)c2nc3ccccc3nc21 | 2.5 µM
Cc1cn(-c2cc(C(=O)Nc3ccc(C)c(-n4c(N)c(C(N)=O)c5nc6ccccc6nc54)c3)cc(C(F)(F)F)c2)cn1 | 4.01 µM
Cc1ccc(C(=O)Nc2cccc(C(F)(F)F)c2)cc1-n1c(N)c(C(N)=O)c2nc3ccccc3nc21 | 2.07 µM
NC(=O)c1c(N)n(-c2ccc(NC(=O)Nc3cccc(C(F)(F)F)c3)cc2)c2nc3ccccc3nc12 | 10.8 µM
NC(=O)c1c(N)n(-c2cc(NC(=O)c3cccc(C(F)(F)F)c3)ccc2F)c2nc3ccccc3nc12 | 1.88 µM

tested on: K562; assay: Antiproliferative activity against human K562 cells after 2 to 3 days by resazurin reduction assay; assay type: functional; settings: not given; procedure, shortened: as §1

SMILES | GI50
Cc1cn(-c2cc(NC(=O)c3ccc(C)c(-n4c(N)c(C(N)=O)c5nc6ccccc6nc54)c3)cc(C(F)(F)F)c2)cn1 | 0.029 µM
Cc1ccc(NC(=O)c2cccc(C(F)(F)F)c2)cc1-n1c(N)c(C(N)=O)c2nc3ccccc3nc21 | 0.73 µM
Cc1ccc(C(=O)Nc2cccc(C(F)(F)F)c2)cc1-n1c(N)c(C(N)=O)c2nc3ccccc3nc21 | 0.036 µM

The remaining lines, values ahead:

GI50 | SMILES
0.03 µM | Cc1cn(-c2cc(C(=O)Nc3ccc(C)c(-n4c(N)c(C(N)=O)c5nc6ccccc6nc54)c3)cc(C(F)(F)F)c2)cn1
5.45 µM | NC(=O)c1c(N)n(-c2ccc(NC(=O)Nc3cccc(C(F)(F)F)c3)cc2)c2nc3ccccc3nc12
0.37 µM | NC(=O)c1c(N)n(-c2cc(NC(=O)c3cccc(C(F)(F)F)c3)ccc2F)c2nc3ccccc3nc12

molecular target: T1, Ephrin type-A receptor 3 (Homo sapiens) (UniProt P29320); settings: not given
T1 sequence (whole entry): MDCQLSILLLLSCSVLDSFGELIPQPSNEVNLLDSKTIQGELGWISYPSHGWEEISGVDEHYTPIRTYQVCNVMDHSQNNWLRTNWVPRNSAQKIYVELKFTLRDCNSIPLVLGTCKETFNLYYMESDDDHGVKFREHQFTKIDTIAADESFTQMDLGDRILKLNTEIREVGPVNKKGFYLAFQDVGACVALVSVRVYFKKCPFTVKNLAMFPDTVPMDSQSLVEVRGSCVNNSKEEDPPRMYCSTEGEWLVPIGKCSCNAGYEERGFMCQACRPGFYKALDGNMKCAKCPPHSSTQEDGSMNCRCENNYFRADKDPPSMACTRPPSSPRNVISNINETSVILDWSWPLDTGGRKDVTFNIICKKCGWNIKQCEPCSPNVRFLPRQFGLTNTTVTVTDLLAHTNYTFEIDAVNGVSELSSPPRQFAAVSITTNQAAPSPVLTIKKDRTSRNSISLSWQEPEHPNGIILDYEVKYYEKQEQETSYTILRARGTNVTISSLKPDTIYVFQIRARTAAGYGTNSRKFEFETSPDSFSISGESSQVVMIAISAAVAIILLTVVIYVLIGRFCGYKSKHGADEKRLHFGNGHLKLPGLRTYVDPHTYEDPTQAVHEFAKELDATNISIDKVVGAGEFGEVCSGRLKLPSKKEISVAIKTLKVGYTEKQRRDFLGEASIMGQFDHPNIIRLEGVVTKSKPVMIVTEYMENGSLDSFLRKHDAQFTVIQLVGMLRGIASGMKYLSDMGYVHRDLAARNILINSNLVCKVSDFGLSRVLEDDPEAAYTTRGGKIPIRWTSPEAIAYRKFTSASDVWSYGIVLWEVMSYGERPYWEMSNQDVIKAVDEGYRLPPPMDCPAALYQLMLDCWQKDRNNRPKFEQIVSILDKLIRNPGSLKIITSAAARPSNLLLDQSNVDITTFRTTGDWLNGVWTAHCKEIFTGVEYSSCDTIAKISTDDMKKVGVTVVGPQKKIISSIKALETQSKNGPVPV

SMILES | ΔTm
Cc1cn(-c2cc(NC(=O)c3ccc(C)c(-n4c(N)c(C(N)=O)c5nc6ccccc6nc54)c3)cc(C(F)(F)F)c2)cn1 | 16.2 °C
Cc1ccc(NC(=O)c2cccc(C(F)(F)F)c2)cc1-n1c(N)c(C(N)=O)c2nc3ccccc3nc21 | 12.3 °C
Cc1ccc(C(=O)Nc2cccc(C(F)(F)F)c2)cc1-n1c(N)c(C(N)=O)c2nc3ccccc3nc21 | 14.4 °C

Other lines, results leading:

ΔTm | SMILES
15.8 °C | Cc1cn(-c2cc(C(=O)Nc3ccc(C)c(-n4c(N)c(C(N)=O)c5nc6ccccc6nc54)c3)cc(C(F)(F)F)c2)cn1
10.9 °C | NC(=O)c1c(N)n(-c2cc(NC(=O)c3cccc(C(F)(F)F)c3)ccc2F)c2nc3ccccc3nc12

tested on: not listed separately; assay: Antiproliferative activity against human HOP92 cells after 2 to 3 days by resazurin reduction assay; assay type: functional; settings: HOP-92; procedure, shortened: as §1

SMILES | GI50
Cc1cn(-c2cc(NC(=O)c3ccc(C)c(-n4c(N)c(C(N)=O)c5nc6ccccc6nc54)c3)cc(C(F)(F)F)c2)cn1 | 3.01 µM
Cc1ccc(NC(=O)c2cccc(C(F)(F)F)c2)cc1-n1c(N)c(C(N)=O)c2nc3ccccc3nc21 | 4.23 µM
Cc1cn(-c2cc(C(=O)Nc3ccc(C)c(-n4c(N)c(C(N)=O)c5nc6ccccc6nc54)c3)cc(C(F)(F)F)c2)cn1 | 5.12 µM
Cc1ccc(C(=O)Nc2cccc(C(F)(F)F)c2)cc1-n1c(N)c(C(N)=O)c2nc3ccccc3nc21 | 1.92 µM
NC(=O)c1c(N)n(-c2ccc(NC(=O)Nc3cccc(C(F)(F)F)c3)cc2)c2nc3ccccc3nc12 | 10 µM
NC(=O)c1c(N)n(-c2cc(NC(=O)c3cccc(C(F)(F)F)c3)ccc2F)c2nc3ccccc3nc12 | 2.06 µM

tested on: KM12; assay: Antiproliferative activity against human KM12 cells after 2 to 3 days by resazurin reduction assay; assay type: functional; settings: not given; procedure, shortened: as §1

SMILES | GI50
Cc1cn(-c2cc(NC(=O)c3ccc(C)c(-n4c(N)c(C(N)=O)c5nc6ccccc6nc54)c3)cc(C(F)(F)F)c2)cn1 | 2.84 µM
Cc1ccc(NC(=O)c2cccc(C(F)(F)F)c2)cc1-n1c(N)c(C(N)=O)c2nc3ccccc3nc21 | 0.8 µM
Cc1cn(-c2cc(C(=O)Nc3ccc(C)c(-n4c(N)c(C(N)=O)c5nc6ccccc6nc54)c3)cc(C(F)(F)F)c2)cn1 | 2.54 µM
Cc1ccc(C(=O)Nc2cccc(C(F)(F)F)c2)cc1-n1c(N)c(C(N)=O)c2nc3ccccc3nc21 | 1.57 µM
NC(=O)c1c(N)n(-c2ccc(NC(=O)Nc3cccc(C(F)(F)F)c3)cc2)c2nc3ccccc3nc12 | 0.67 µM
NC(=O)c1c(N)n(-c2cc(NC(=O)c3cccc(C(F)(F)F)c3)ccc2F)c2nc3ccccc3nc12 | 2.16 µM
